Structures are written as SMILES. Values after ≈ are worked out from the molar mass of the structure shown. Bounds are passed on as bounds.

Common to all, as to type: functional
The subject of assay [1] is Candida albicans. Description: Antifungal activity against Candida albicans SC5314 after 24 hrs by micro-broth dilution method. The note with it: SC5314, 24 h. In short, it runs like this:
(§1)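 Broth microdilution per NCCLS on Candida albicans. Compounds were dissolved in DMSO, serially diluted in growth medium, inoculated and incubated at 35 °C. Growth was read at 24 h, and MIC80 was taken as the first well with about 80% growth reduction relative to the drug-free control. Values are the mean of three replicates.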

The test system of assay [2] is Candida albicans. In words: Antifungal activity against Candida albicans Y0109 after 24 hrs by micro-broth dilution method. The following applies: Y0109, 24 h. The method in brief:
as §1
In general terms: Dilution methods test growth across graded concentrations, often in twofold steps.

The subject of the next assay is Cryptococcus neoformans. In words: Antifungal activity against Cryptococcus neoformans after 72 hrs by micro-broth dilution method. In short, it runs like this: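 Cryptococcus neoformans tested by NCCLS micro-broth dilution. Compounds were dissolved in DMSO, serially diluted in medium, inoculated and incubated at 35 °C. MIC80 was read at 72 h as the first well showing approximately 80% growth reduction compared with the drug-free well. Values are the mean of three replicate tests.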

In a further assay the test system is Candida parapsilosis. Description: Antifungal activity against Candida parapsilosis by micro-broth dilution method. The following applies: Lodderomyces parapsilosis. In short, it runs like this: (§2)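 MIC80 by broth microdilution in 96-well format following NCCLS. Compounds were dissolved in DMSO, serially diluted in growth medium, inoculated and incubated at 35 °C. The endpoint was the first well with about 80% growth reduction versus the drug-free well. Values are means of three replicate tests.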

The next assay concerns Candida tropicalis. Description: Antifungal activity against Candida tropicalis by micro-broth dilution method. In short, it runs like this: as §2
Another assay concerns Trichophyton rubrum. Description: Antifungal activity against Trichophyton rubrum by micro-broth dilution method. In short, it runs like this: as §2
The subject of the next assay is Kluyveromyces marxianus. In words: Antifungal activity against Candida kefyr by micro-broth dilution method. The method in brief: as §2
The test system of a further assay is Aspergillus fumigatus. Description: Antifungal activity against Aspergillus fumigatus by micro-broth dilution method. In short, it runs like this: as §2

For the molecule `OC(CN(Cc1cn(Cc2ccc(Cl)cc2)nn1)C1CC1)(Cn1cncn1)c1ccc(F)cc1F` (stereo not given), the minimal inhibitory concentration (MIC) (as a rule, the least concentration at which growth counts as inhibited) was found to be 0.25 µg/mL (≈ 0.5 µM) against Candida albicans [1]; 0.25 µg/mL (≈ 0.5 µM) against Candida albicans [2]; 16 µg/mL (≈ 32 µM) against Cryptococcus neoformans; 2 µg/mL (≈ 4 µM) against Candida parapsilosis; 0.5 µg/mL (≈ 1 µM) against Candida tropicalis; 2 µg/mL (≈ 4 µM) in the assay on Trichophyton rubrum. Further, the MIC in the assay on Kluyveromyces marxianus was 0.0156 µg/mL (≈ 0.0312 µM); against Aspergillus fumigatus it was greater than 64 µg/mL.
Regarding `N#Cc1cccc(Cn2cc(CN(CC(O)(Cn3cncn3)c3ccc(F)cc3F)C3CC3)nn2)c1` (stereo not given), the MIC in the assay with Candida albicans [1] stood at 4 µg/mL (≈ 8.15 µM); with Candida albicans [2], 4 µg/mL (≈ 8.15 µM); in the assay with Cryptococcus neoformans it was 64 µg/mL (≈ 130 µM); in the assay with Candida parapsilosis it was 4 µg/mL (≈ 8.15 µM); against Candida tropicalis, 1 µg/mL (≈ 2.04 µM); against Trichophyton rubrum it was 4 µg/mL (≈ 8.15 µM). Further, the MIC is 1 µg/mL (≈ 2.04 µM) in the assay on Kluyveromyces marxianus and greater than 64 µg/mL against Aspergillus fumigatus.
Take `OC(Cn1cncn1)(Cn1cncn1)c1ccc(F)cc1F` [FLUCONAZOLE]: the minimal inhibitory concentration (MIC) with Candida albicans [1] is 0.5 µg/mL (≈ 1.63 µM); in the assay on Candida albicans [2], 0.5 µg/mL (≈ 1.63 µM); against Cryptococcus neoformans it was 8 µg/mL (≈ 26.1 µM); in the assay with Candida parapsilosis it was 2 µg/mL (≈ 6.53 µM); in the assay on Candida tropicalis, less than 0.125 µg/mL; with Trichophyton rubrum it was less than 0.125 µg/mL. Also, the minimal inhibitory concentration (MIC) in the assay with Kluyveromyces marxianus is 1 µg/mL (≈ 3.27 µM); against Aspergillus fumigatus, greater than 64 µg/mL.
Take `N#Cc1ccccc1Cn1cc(CN(CC(O)(Cn2cncn2)c2ccc(F)cc2F)C2CC2)nn1` (stereo not given): the minimum inhibitory concentration (MIC) in the assay with Candida albicans [1] was 0.25 µg/mL (≈ 0.51 µM); in the assay on Candida albicans [2], 16 µg/mL (≈ 32.6 µM); against Cryptococcus neoformans, 64 µg/mL (≈ 130 µM); against Candida parapsilosis, 2 µg/mL (≈ 4.08 µM); with Candida tropicalis it was 1 µg/mL (≈ 2.04 µM); with Trichophyton rubrum it was 2 µg/mL (≈ 4.08 µM). Besides, the MIC against Kluyveromyces marxianus is 1 µg/mL (≈ 2.04 µM); against Aspergillus fumigatus, greater than 64 µg/mL.
For the molecule `CC(C)N(Cc1cn(Cc2ccc(C#N)cc2)nn1)CC(O)(Cn1cncn1)c1ccc(F)cc1F` (stereo not given), the MIC with Candida albicans [1] is 1 µg/mL (≈ 2.03 µM); in the assay on Candida albicans [2], 0.0156 µg/mL (≈ 0.0317 µM); in the assay with Cryptococcus neoformans, 16 µg/mL (≈ 32.5 µM); with Candida parapsilosis it was 0.5 µg/mL (≈ 1.02 µM); in the assay with Candida tropicalis, less than 0.125 µg/mL; with Trichophyton rubrum it was less than 0.125 µg/mL. Besides, the MIC with Kluyveromyces marxianus is 0.25 µg/mL (≈ 0.508 µM); in the assay with Aspergillus fumigatus, greater than 64 µg/mL.
As to `CCCCCn1cc(CN(CC(O)(Cn2cncn2)c2ccc(F)cc2F)C2CC2)nn1` (stereo not given), the minimal inhibitory concentration (MIC) in the assay on Candida albicans [1] was less than 0.125 µg/mL; against Candida albicans [2] it was 0.0625 µg/mL (≈ 0.14 µM); in the assay with Cryptococcus neoformans, 32 µg/mL (≈ 71.8 µM); against Candida parapsilosis, 0.5 µg/mL (≈ 1.12 µM); in the assay with Candida tropicalis, 0.25 µg/mL (≈ 0.561 µM); against Trichophyton rubrum, less than 0.125 µg/mL. Moreover, the minimal inhibitory concentration (MIC) was 0.25 µg/mL (≈ 0.561 µM) against Kluyveromyces marxianus and greater than 64 µg/mL with Aspergillus fumigatus.
In the case of `OC(CN(Cc1cn(C2CCCCC2)nn1)C1CC1)(Cn1cncn1)c1ccc(F)cc1F` (stereo not given), the minimum inhibitory concentration (MIC) in the assay with Candida albicans [1] turned out to be 4 µg/mL (≈ 8.74 µM); in the assay with Candida albicans [2] it was 0.0625 µg/mL (≈ 0.137 µM); with Cryptococcus neoformans, 2 µg/mL (≈ 4.37 µM); against Candida parapsilosis it was 1 µg/mL (≈ 2.19 µM); against Candida tropicalis it was 1 µg/mL (≈ 2.19 µM); against Trichophyton rubrum, 2 µg/mL (≈ 4.37 µM). Also, the minimum inhibitory concentration (MIC) in the assay on Kluyveromyces marxianus amounted to 0.25 µg/mL (≈ 0.546 µM); against Aspergillus fumigatus, 32 µg/mL (≈ 69.9 µM).
Turning to `Cc1ccc(Cn2cc(CN(CC(O)(Cn3cncn3)c3ccc(F)cc3F)C(C)C)nn2)cc1` (stereo not given), the MIC was determined as 1 µg/mL (≈ 2.08 µM) against Candida albicans [1]; 0.0625 µg/mL (≈ 0.13 µM) in the assay with Candida albicans [2]; 8 µg/mL (≈ 16.6 µM) in the assay on Cryptococcus neoformans; 2 µg/mL (≈ 4.15 µM) against Candida parapsilosis; 0.25 µg/mL (≈ 0.519 µM) against Candida tropicalis; 0.25 µg/mL (≈ 0.519 µM) against Trichophyton rubrum. Also, the MIC with Kluyveromyces marxianus is 1 µg/mL (≈ 2.08 µM); against Aspergillus fumigatus, greater than 64 µg/mL.
On to `Cc1ccccc1Cn1cc(CN(CC(O)(Cn2cncn2)c2ccc(F)cc2F)C2CC2)nn1` (stereo not given), for which the MIC in the assay with Candida albicans [1] worked out at 0.0625 µg/mL (≈ 0.13 µM); in the assay with Candida albicans [2] it was 0.0156 µg/mL (≈ 0.0325 µM); against Cryptococcus neoformans, 0.0625 µg/mL (≈ 0.13 µM); in the assay on Candida parapsilosis, 4 µg/mL (≈ 8.34 µM); against Candida tropicalis, 4 µg/mL (≈ 8.34 µM); in the assay with Trichophyton rubrum, 1 µg/mL (≈ 2.09 µM). Besides, the MIC in the assay on Kluyveromyces marxianus was 0.25 µg/mL (≈ 0.521 µM); in the assay on Aspergillus fumigatus, greater than 64 µg/mL.
With `CN(C/C=C/C#CC(C)(C)C)Cc1cccc2ccccc12` [TERBINAFINE], the MIC with Candida albicans [1] was 16 µg/mL (≈ 54.9 µM); in the assay with Candida albicans [2], 2 µg/mL (≈ 6.86 µM); in the assay with Cryptococcus neoformans it was 8 µg/mL (≈ 27.5 µM); with Candida parapsilosis it was less than 0.125 µg/mL; against Candida tropicalis it was less than 0.125 µg/mL; with Trichophyton rubrum it was less than 0.125 µg/mL. Moreover, the figures for the minimal inhibitory concentration (MIC) against Kluyveromyces marxianus and against Aspergillus fumigatus were 0.0625 µg/mL (≈ 0.214 µM) and 0.25 µg/mL (≈ 0.858 µM), respectively.

Source of the values: ChEMBL document CHEMBL1250476, “Synthesis and antifungal evaluation of novel triazole derivatives as inhibitors of cytochrome P450 14alpha-demethylase” (2010).
